For two compounds, inhibition in vivo, UI and Activity results are on record in ChEMBL document CHEMBL2390929, “New nitric oxide donating 1,2,4-triazole/oxime hybrids: synthesis, investigation of anti-inflammatory, ulceroginic liability and antiproliferative activities” (Bioorg Med Chem, 2013).

For series [1], the system named is Rattus norvegicus. The series can be described thus: Antiinflammatory activity in albino rat assessed as inhibition of carrageenan-induced paw edema at 0.28 mmol/kg, po after 1 hr relative to control. The series is classed as functional. The essentials: (§1)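 Adult male albino rats (120–140 g), four per group, fasted 24 h with water allowed. Test agent suspended in 0.5% w/v aqueous CMC and given orally at 0.28 mmol/kg; controls received CMC alone. After 30 min, 0.1 mL fresh 1% carrageenan in saline was injected subplantar into the right hind paw and saline into the left. Paw thickness was measured by Vernier caliper; % inhibition = [(VR−VL)control − (VR−VL)treated]/(VR−VL)control ×100. Mean ± SEM, one-way ANOVA.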

Series [2] deals with Rattus norvegicus. As to the kind of experiment: Antiinflammatory activity in albino rat assessed as inhibition of carrageenan-induced paw edema at 0.28 mmol/kg, po after 4 hrs relative to control. The series is classed as functional. The essentials:
as §1
Background: In the carrageenan paw model, swelling and tenderness develop within hours.

The subject of series [3] is Rattus norvegicus. The series can be described thus: Antiinflammatory activity in albino rat assessed as inhibition of carrageenan-induced paw edema at 0.28 mmol/kg, po after 3 hrs relative to control. In kind it is functional. The essentials:
as §1

Series [4] relates to Rattus norvegicus. As to the kind of experiment: Gastrointestinal toxicity in albino rat assessed as ulcer index at 0.28 mmol/kg, po (reference value: 0.60 +/- 0.05). In kind it is organism-based. The settings on record: in vivo.
The test system of series [5] is Rattus norvegicus. The series can be described thus: Antiinflammatory activity in albino rat assessed as inhibition of carrageenan-induced paw edema at 0.28 mmol/kg, po after 2 hrs relative to control. In kind it is functional. The procedure, abridged: as §1
Series [6] has as its system Rattus norvegicus. The series can be described thus: Antiinflammatory activity in albino rat assessed as inhibition of carrageenan-induced paw edema at 0.28 mmol/kg, po after 5 hrs relative to control. The series is classed as functional. The procedure, abridged: as §1
The subject of series [7] is Rattus norvegicus. The series can be described thus: Gastrointestinal toxicity in albino rat assessed as histopathological analysis at 0.28 mmol/kg, po using haematoxylin and eosin staining by light microscopic analysis. The series is classed as organism-based. The following applies: in vivo. The essentials: (§2)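 Adult male albino rats (120–140 g, Minia University), groups of four, fasted 24 h with water allowed. Oral dose 0.28 mmol/kg suspended in 0.5% aqueous CMC; vehicle-only controls. Gastric sections dewaxed, stained with haematoxylin 5–7 min, differentiated in 1% HCl/70% alcohol, counterstained with 1% eosin 10 min. Cleared in xylene, mounted, examined by light microscopy at ×400.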

Series [8] concerns Rattus norvegicus. The series can be described thus: Gastrointestinal toxicity in albino rat assessed as severe atrophic gastritis and gland atrophy at 0.28 mmol/kg, po using haematoxylin and eosin staining by light microscopic analysis. The series is classed as organism-based. The following applies: in vivo. The procedure, abridged: as §2
Series [9] deals with Rattus norvegicus. As to the kind of experiment: Gastrointestinal toxicity in albino rat assessed as acute inflammatory cell infiltrating its whole thickness and apparently destroying surface of epithelium at 0.28 mmol/kg, po using haematoxylin and eosin staining by light microscopic analysis. The series is classed as organism-based. The following applies: in vivo. The procedure, abridged:
as §2

The subject of series [10] is Rattus norvegicus. The series can be described thus: Gastrointestinal toxicity in albino rat assessed as decreased in thickness with marked loss of mucosal membrane at areas of ulceration at 0.28 mmol/kg, po using haematoxylin and eosin staining by light microscopic analysis. In kind it is organism-based. The following applies: in vivo. The procedure, abridged:
as §2

Series [11] deals with Rattus norvegicus. As to the kind of experiment: Gastrointestinal toxicity in albino rat assessed as acute inflammatory cell infiltrating its whole thickness and apparently destroying epithelial lining of gastric pits at 0.28 mmol/kg, po using haematoxylin and eosin staining by light microscopic analysis. In kind it is organism-based, Stomach. The settings on record: in vivo. The procedure, abridged:
as §2

For series [12], the system named is Rattus norvegicus. The series can be described thus: Gastrointestinal toxicity in albino rat assessed as apoptotic glandular epithelial cells at 0.28 mmol/kg, po using haematoxylin and eosin staining by light microscopic analysis. In kind it is organism-based, Epithelial cell. The settings on record: in vivo. The procedure, abridged: as §2
Series [13] has as its system Rattus norvegicus. The series can be described thus: Gastrointestinal toxicity in albino rat assessed as capillary vasodilatation associated with accumulation of edema fluid in lamina propria at 0.28 mmol/kg, po using haematoxylin and eosin staining by light microscopic analysis. The settings on record: in vivo. The series is classed as organism-based. The essentials: as §2

Usually inhibition in vivo stands for the drop in the measured response relative to a control, in per cent. Regarding `CCn1c(SCC(=O)c2ccccc2)nnc1-c1ccc(OC)c(OC)c1`, the inhibition in vivo at 280 µmol/kg was determined as 42% with Rattus norvegicus [1]; 73% with Rattus norvegicus [2]; 61% with Rattus norvegicus [3]; 55% with Rattus norvegicus [5]; 69% with Rattus norvegicus [6]. Besides, in the series with Rattus norvegicus [4], the UI was determined as 7.36. Moreover, the Activity result in the series on Rattus norvegicus [7] was “Non-toxic”.

Turning to `COc1ccc2c(c1)c(CC(=O)O)c(C)n2C(=O)c1ccc(Cl)cc1` [INDOMETHACIN], the inhibition in vivo at 280 µmol/kg was 51% in the series on Rattus norvegicus [1]; 83% in the series with Rattus norvegicus [2]; 74% with Rattus norvegicus [3]; 67% in the series with Rattus norvegicus [5]; 87% in the series with Rattus norvegicus [6]. Also, the Activity result with Rattus norvegicus [8], with Rattus norvegicus [9], with Rattus norvegicus [10], in the series with Rattus norvegicus [11], in the series with Rattus norvegicus [12] and in the series with Rattus norvegicus [13] was “Toxic” each time. In the series with Rattus norvegicus [4], the UI amounted to 63.45.
